NF-kB neuron act: raises NF-kB expression in human neuronal cells; fold change at 12.5 µM; actives 1.6% (n = 190,000); NF-kB reporter expression; hits give high values; in the data active = fold change above about 3.3
STAT1 blocker: STAT1 signaling inhibition | inhibition, % at 5.5 µM | NIH 3T3 STAT1-luciferase reporter, IFN-gamma, luminescence | actives 0.35% (n = 200,000);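 active = inhibition above a set limit, the mean inhibition across all tested compounds plus 3 SD, cut at about 34% in these data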;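 also: 0% = IFN-gamma with DMSO and 100% = IFN-gamma with 300 µM nifuroxazide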
STAT3 blocker: STAT3 signaling inhibition. inhibition, % at 5.5 µM. U3A cells, IL-6 STAT3-luciferase reporter, luminescence; host cell line lacks STAT1. AID 862. actives 0.89% (n = 190,000);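 active = inhibition above the mean inhibition across all screened compounds plus 3 SD, cut at about 44% in these data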;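 also: 0% = DMSO only wells and 100% = 100 µM nifuroxazide control wells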
STAT3 act: STAT3 signaling activation | actives 0.91% (n = 190,000) | activation (% of control), % at 5.6 µM | U3A cells, IL-6 STAT3-luciferase reporter, luminescence; 100% = signal with IL-6 EC80 alone;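 active = activation above the screen-wide mean of compound activation plus 3 SD, cut at about 130% in these data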;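 also: 0% = background luminescence of wells with medium and substrate only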
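system = STAT3-luciferase reporter U3A cells | reagent = IL-6 stimulus at 33 ng/mL final | timing = 1 h compound pre-exposure, 6 h IL-6 stimulation, 37 °C | measured by = luminescence | evaluation = % activation versus median of IL-6-stimulated wells | control set = IL-6-only wells as 100% reference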
STAT1 act: increases IFN-gamma driven STAT1 reporter signal; NIH 3T3 STAT1-luciferase reporter, luminescence; 100% = IFN-gamma alone, no compound; activation (% of control), % at 5.5 µM; actives 2.6% (n = 200,000); AID 932;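 active = activation above the screen-wide mean activation plus 3 SD, cut at about 130% in these data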;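 also: raw ratio to IFN-gamma control signal so 100% means no change and 0% no light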
APP 5'UTR act: activates APP 5'UTR luciferase reporter; SH-SY5Y APP 5'UTR luciferase reporter, luminescence; zero percent = DMSO vehicle wells; activation, % at 2 µM; actives 1% (n = 190,000); AID 1276;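 active = activation above a set limit, based on mean plus 3 SD of controls, cut at about 140% in these data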
Starred values were filed as active, the others as inactive; . = no result shown. Rows were chosen to be rich in hits. Some 4.9% of all compounds tested hit in one or more screens of this group.

SMILES | NF-kB neuron act | STAT1 blocker | STAT3 blocker | STAT3 act | STAT1 act | APP 5'UTR act
Cc1ccc(N(C(=O)Cn2nnc(-c3ccc(F)cc3)n2)C(CC(C)C)C(=O)NCC2CCCO2)cc1 (configuration not stated) | 0.66 | 5 | 10 | 97 | 95 | -25
NS(=O)(=O)c1ccc(CCNc2ncnc3c2c(-c2ccccc2)cn3-c2ccc(F)cc2)cc1 | 0.35 | 4 | 4 | 101 | 96 | -2
CCOc1ccc(-c2ccc(SCC(=O)Nc3nnc(CC)s3)nn2)cc1 | 2.8 | -17 | 31 | 77 | 113 | 115
COc1ccc2[nH]cc(S(=O)(=O)c3ccc(C(C)C)cc3)c(=O)c2c1 | 1.2 | 9 | 7 | 101 | 92 | 23
O=C(O)CCc1nc(-c2cccs2)no1 | 1.1 | 4 | -1 | 106 | 96 | -2
O=C(Sc1cccc2cccnc12)c1ccc(F)cc1 | 0.15 | -81 | 30 | 76 | 173* | -71
COC(=O)CCN1CCN(S(=O)(=O)c2ccccc2Br)CC1 | 0.99 | -3 | -4 | 106 | 101 | 7
O=C(Nc1ncc(Cc2ccccc2)s1)C1CCCO1 (configuration not stated) | 4.1* | -26 | 31 | 78 | 123 | 121
Cc1ccc([N+](=O)[O-])cc1S(=O)(=O)n1ccnc1C | 0.94 | -1 | -2 | 107 | 101 | -14
CCCCn1c(CCC)nc([N+](=O)[O-])c1Sc1ccc(Cl)cn1 | 1.6 | 34* | 9 | 95 | 68 | 25
N#CCCN(C(=O)COC(=O)C1CCN(S(=O)(=O)c2cccs2)CC1)c1ccccc1 | 1 | 9 | 9 | 98 | 92 | 12
Cc1ccc([N+](=O)[O-])cc1NC(=O)CCCOc1ccccc1 | 1.5 | 13 | 22 | 90 | 88 | -6
CCOc1ccc(NC(=O)N2CCC(c3nc4ccccc4[nH]3)CC2)cc1 | 0.83 | -7 | 17 | 94 | 105 | 4
O=C1c2ccccc2C2=Nc3ccccc3SC(c3cccc(F)c3)C12 (configuration not stated) | 1.1 | -6 | -11 | 107 | 108 | -17
Clc1nc(CN2CCOCC2)nc2sc3c(c12)CCC3 | 1.3 | -5 | 12 | 96 | 103 | 3
O=C(NCc1ccccc1)c1noc2c1CCCC2 | 1.4 | 2 | -1 | 106 | 99 | 0
Cc1ccc(OCCCSc2ncccn2)cc1C | 1.9 | -37 | -14 | 113 | 135* | 66
O=C(Nc1ccc(N2CCOCC2)cc1)c1ccncc1 | 1.1 | -3 | 1 | 100 | 97 | -3
Cc1ccc(CCC(=O)Nc2ccccc2F)s1 | 2.2 | -42 | 23 | 86 | 137* | 103
Cn1ccnc1SCC(=O)Nc1ccc2c(c1)OC(F)(F)O2 | 1.3 | -1 | 33 | 75 | 100 | 0
O=C(CSc1cccc[n+]1[O-])c1cc2ccccc2o1 | 4.2* | -14 | -1 | 107 | 112 | 31
COc1cc(/C=N/Nc2ccc(C(=O)O)cc2)ccc1O | 3 | 27 | 18 | 90 | 75 | 89
O=C(CCCN1CCOCC1)c1ccc2c(c1)OCCO2 | 1.4 | -46 | -20 | 119 | 142* | 101
O=C(Nc1ccc(N2CCOCC2)cc1)c1cnsn1 | 0.58 | 44* | 87* | 31 | 60 | 24
COc1cc(NC(=O)c2cc3c(C)nc4ccccc4c3o2)cc(OC)c1OC | 0.36 | 2 | 24 | 85 | 98 | -1
SMILES | NF-kB neuron act | STAT1 blocker | STAT3 blocker | STAT3 act | STAT1 act | APP 5'UTR act
CCCOC(=O)c1ccc(NC(=O)COC)cc1 | 1.3 | -10 | -2 | 103 | 112 | 3
Cc1cc(C)c(NC(=S)NC(=O)c2ccc(-c3ccccc3)cc2)c(C)c1 | 0.7 | 7 | 0 | 105 | 94 | -1
Cn1c(-c2nnn(-c3ccc(F)cc3)n2)cc2ccccc21 | 4.1* | -51 | . | . | 149* | 159*
O=C(NCCc1ccccc1)c1noc2c1CCCCC2 | 3.8* | -44 | 1 | 103 | 140* | 100
CCCCNC(=O)c1onc(CSc2ccccc2CC)c1C(=O)O | 1 | 3 | 120* | 7 | 97 | 7
Cc1ccccc1/C=C1\SC(=S)N(/N=C/c2cc([N+](=O)[O-])ccc2O)C1=O | 1.3 | -3 | 11 | 94 | 102 | 9
COc1ccc(-n2nnnc2S(=O)(=O)Cc2ccc(C(=O)O)cc2)cc1 | 0.84 | 26 | 6 | 94 | 76 | -16
COc1ccccc1-c1nnc(Sc2nc([N+](=O)[O-])nn2C)o1 | 1.1 | 22 | 11 | 96 | 80 | .
CCCCCCOc1ccc(OC(=O)c2ccncc2)cc1 | 9.9* | -2 | 15 | 91 | 96 | 3
Cc1csc2ncc(C(=O)Nc3ccccc3Cl)c(=O)n12 | 2 | -36 | . | . | 131* | 54
Clc1nc(CN2CCCCC2)nc2sc3c(c12)CCCC3 | 3.6* | -5 | 1 | 99 | 105 | 10
OCc1cc(-c2ccc(Cl)c(Cl)c2)on1 | 1.5 | -1 | 19 | 91 | 101 | 3
C/C(N)=C(/C#N)C(=O)CSc1nnc(-c2ccccc2Br)o1 | 5.5* | -41 | 23 | 85 | 138* | 198*
CCNC(=O)Nc1nc2ccccc2s1 | 2.6 | -48 | -10 | 108 | 146* | 77
O=C(Nc1nccs1)c1ccc(NC(=O)c2ccco2)cc1 | 1.9 | -48 | -4 | 104 | 137* | 42
O=C(Nc1nnc(-c2ccco2)s1)C1CCCCC1 | 1.5 | -48 | 8 | 95 | 144* | 108
COc1ccc(CC(=O)Nc2ccc(-c3cn4ccccc4n3)cc2)cc1OC | 1.4 | -12 | 17 | 85 | 111 | 7
Cc1ccc(CSCCNS(=O)(=O)c2ccc(C)cc2)cc1 | 0.92 | -6 | -4 | 99 | 106 | -3
COc1ccc(-n2nnnc2S(=O)(=O)CC(=O)N2CCCCC2)cc1 | 0.54 | 36* | 29 | 82 | 67 | -16
CS(=O)(=O)c1ccc(C(=O)OCc2nnc(-c3ccc(Cl)cc3)o2)cc1[N+](=O)[O-] | 8.4* | 14 | 11 | 93 | 87 | -19
Cc1cccn2c(CN3CCNC(=O)CC3)c(C(=O)N(C)CCc3ccccc3)nc12 | 1 | -2 | 6 | 106 | 101 | 7
COC(=O)Nc1ccc(OCc2ccccc2)cc1 | 2.1 | -28 | -1 | 102 | 126 | 75
O=c1[nH]c2ccccc2nc1/C=C(\O)C1CC1 | 1.6 | 2 | 13 | 89 | 98 | 2

Bioassay records: PubChem BioAssay, several laboratories
